Published values pooled from the literature.
Lines come from different studies, so protocols differ.
Target: Homeodomain-interacting protein kinase 1 (HIPK1, Homo sapiens, UniProt Q86Z02)

Compound | assay | setting | remaining binding
COc1ccc2c(c1)O[C@@H](c1ccc(OC)c(OC)c1)C[C@H]2NC(=O)C1(c2ccc3c(c2)OC(F)(F)O3)CC1 | cell-free assay, competition with immobilised ligand | 1 µM | 86%
CN(C)c1nccc(-c2cnc3ncccn23)n1 | binding | 1 µM | 44%
COc1cnc(Nc2cccc(S(N)(=O)=O)c2)nc1N1CCN(c2ccccc2)C(=O)C1 | binding, competition with immobilised ligand | 1 µM | 79%
FC(F)(F)Oc1cccc(-c2cnc3ccc(-c4ccncc4)nn23)c1 | cell-free assay, competition with immobilised ligand | 5 µM | 0.15%
Cc1c(C(=O)O)cc(-c2ccc(C3CCNCC3)cc2)c2ccc(-c3ccc(C(F)(F)F)cc3)cc12 | binding, competition with immobilised ligand | 1 µM | 100%
c1cnn2ncc(-c3ccnc(N4CCC45COC5)n3)c2c1 | binding | 1 µM | 29%
COc1ccc2cc(OCC3(C(=O)O)CN(C(=O)c4ccc(F)cc4)C3)ccc2c1 | cell-free assay, competition with immobilised ligand | 1 µM | 100%
Nc1ncc2c(n1)-c1c([nH]c3ccc(C#CC4CC4)cc13)CCCC2 | binding, competition with immobilised ligand | 1 µM | 87%
O=C(c1ccc(Nc2ncc(Cl)c(-c3ccc(Cl)s3)n2)cc1)N1CCC(N2CCCC2)CC1 | binding, competition with immobilised ligand | 1 µM | 1.3%
COc1cnc(Nc2cccc(S(N)(=O)=O)c2)nc1N1CCN(c2ccccc2)CC1 | binding, competition with immobilised ligand | 1 µM | 98%
CN(CCCC(F)(F)F)c1nccc(-c2cnn3ncccc23)n1 | binding | 1 µM | 70%
O=C(NCCCN1CCOCC1)c1ccc(Nc2ncc(Cl)c(-c3ccc(Cl)s3)n2)cc1 | binding, competition with immobilised ligand | 1 µM | 8.7%
N[C@H]1CCN(c2nccc(-c3cnn4ncccc34)n2)C1 | binding | 1 µM | 54%
CC(=O)C1=C(C)N(c2cccc(C(F)(F)F)c2)C(=O)N[C@@H]1c1ccc(C#N)nc1 | cell-free assay, competition with immobilised ligand | 1 µM | 72.6%
O=C(NCC1CCOCC1)c1n[nH]cc1NC(=O)c1c(F)cccc1F | binding, competition with immobilised ligand | 1 µM | 69%
Cc1cnn2ncc(-c3ccnc(N(C)C)n3)c2c1 | binding | 1 µM | 39%
O=C(NCCCN1CCOCC1)c1ccc(Nc2nccc(-c3cc4ccccc4s3)n2)cc1 | binding, competition with immobilised ligand | 1 µM | 36%
O=C(O)c1cc(-c2ccc(C3CCNCC3)cc2)c2ccc(-c3ccc(C(F)(F)F)cc3)cc2c1 | cell-free assay, competition with immobilised ligand | 1 µM | 97%
C[C@@H]1CCN(c2nccc(-c3cnn4ncccc34)n2)C1 | binding | 1 µM | 52%
CCCCN(CCCC)C(=O)CN1C[C@@H](c2cc(OC)c3c(c2)OCO3)[C@H](C(=O)O)[C@H]1CC(C)(C)CCC | cell-free assay, competition with immobilised ligand | 1 µM | 77.3%
C=CC(=O)N1CCC(C(=O)NCC(=O)N2CCN(c3nc(-c4cnc(N)nc4C(F)F)nc(N4CCOCC4)n3)CC2)CC1 | binding, competition with immobilised ligand | 1 µM | 97%
